Test results reported in ChEMBL document CHEMBL2176930, “Structure-based design of novel inhibitors of the MDM2-p53 interaction” (J Med Chem, 2012).
Activity calls are given as the source filed them. No cut-off for these calls is given here.

Experiments:
SJSA-1 [1] = experiment: cells; conditions: Homo sapiens, SJSA-1, 72 h
[2] = target: T1, Tumour suppressor p53/oncoprotein Mdm2 (Homo sapiens, UniProt Q00987); type: protein assay
[3] = target: T1, Tumour suppressor p53/oncoprotein Mdm2; type: protein assay; remark: listed apart in the source
[4] = Volume of distribution at steady state in mouse; type: ADME, organism-based; conditions: in vivo, read-out: Vdss
[5] = Volume of distribution in cynomolgus monkey; type: ADME, organism-based, Macaca fascicularis; conditions: in vivo
SJSA-1 [6] = experiment: Antitumor activity against human SJSA1 cells xenografted in athymic nude mouse assessed as tumor growth regression at 150 mg/kg, po qd for 14 days; type: functional, organism-based; set-up: dose 150 mg/kg
[7] = Volume of distribution at steady state in rat; type: ADME, organism-based; conditions: in vivo, read-out: Vdss
SJSA-1 [8] = experiment: animal or person; conditions: Mus musculus, SJSA-1, po, 336 h
Mus musculus [9] = experiment: Activity at p53 in human SJSA1 cells xenografted po dosed mouse assessed as induction of p21 mRNA expression administered qd for 4 days by RT-PCR analysis relative to control; type: functional, organism-based; conditions: SJSA-1
Method in brief: (§1)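 Female athymic nude mice carrying subcutaneous SJSA-1 tumours (5 × 10^6 cells implanted; dosing at ∼175 mm3). Oral dosing q.d. for 4 days. Tumours were snap-frozen and p21 mRNA measured by quantitative RT-PCR. Reported as mean fold induction over vehicle tumours, with SEM.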

Mus musculus [10] = experiment: Activity at p53 in human SJSA1 cells xenografted mouse assessed as induction of p21 mRNA expression at 150 mg/kg, qd for 4 days by RT-PCR analysis; type: functional, organism-based; set-up: dose 150 mg/kg; conditions: SJSA-1
Method in brief: as §1

SJSA-1 [11] = experiment: Antitumor activity against human SJSA1 cells xenografted in po dosed mouse assessed as tumor growth inhibition administered bid measured twice per weak; type: functional, organism-based
Method in brief: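 Female athymic nude mice implanted subcutaneously with 5 × 10^6 SJSA-1 cells. Vehicle or compound at 25, 50, 75 or 100 mg/kg b.i.d. by oral gavage, starting on day 10 at ∼200 mm3 tumours (n = 10/group). Tumour size and body weight measured twice weekly; mean tumour volume ± SEM.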

[12] = Oral bioavailability in mouse; type: ADME, organism-based; conditions: in vivo
[13] = Oral bioavailability in rat; type: ADME, organism-based; conditions: in vivo
[14] = Plasma clearance in rat; type: ADME, organism-based
Mus musculus [15] = experiment: Activity at p53 in human SJSA1 cells xenografted po dosed mouse assessed as induction of p21 mRNA expression administered once measured after 6 hrs by RT-PCR analysis; conditions: SJSA-1
[16] = Intrinsic clearance in human hepatocytes assessed per million cells; type: ADME, cell-based, Hepatocyte; conditions: read-out: CLH
CYP3A4 [17] = target: T2, CYP3A4 (Homo sapiens, UniProt P08684); experiment: Inhibition of human CYP3A4 at 3 uM; type: ADME
T2 sequence (P08684 whole entry): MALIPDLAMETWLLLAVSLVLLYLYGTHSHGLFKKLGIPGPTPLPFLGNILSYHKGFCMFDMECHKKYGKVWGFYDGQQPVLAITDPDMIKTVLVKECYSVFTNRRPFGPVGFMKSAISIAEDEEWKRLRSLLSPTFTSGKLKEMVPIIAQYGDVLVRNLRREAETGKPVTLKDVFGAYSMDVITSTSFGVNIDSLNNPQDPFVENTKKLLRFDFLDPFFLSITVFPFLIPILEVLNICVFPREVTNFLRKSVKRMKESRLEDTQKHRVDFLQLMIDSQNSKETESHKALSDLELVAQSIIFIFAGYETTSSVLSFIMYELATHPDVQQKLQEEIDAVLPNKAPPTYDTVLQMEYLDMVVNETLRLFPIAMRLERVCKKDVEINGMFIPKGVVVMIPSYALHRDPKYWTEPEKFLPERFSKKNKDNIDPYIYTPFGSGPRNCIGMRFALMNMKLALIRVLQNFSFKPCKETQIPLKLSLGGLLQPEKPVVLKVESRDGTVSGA

[18] = Plasma clearance in mouse; type: ADME, organism-based
PXR (NR1I2) = target: T3, PXR (NR1I2) (Homo sapiens, UniProt O75469); experiment: Activation of human PXR at 2 uM relative to control; conditions: read-out: Activity
T3 sequence (O75469 whole entry): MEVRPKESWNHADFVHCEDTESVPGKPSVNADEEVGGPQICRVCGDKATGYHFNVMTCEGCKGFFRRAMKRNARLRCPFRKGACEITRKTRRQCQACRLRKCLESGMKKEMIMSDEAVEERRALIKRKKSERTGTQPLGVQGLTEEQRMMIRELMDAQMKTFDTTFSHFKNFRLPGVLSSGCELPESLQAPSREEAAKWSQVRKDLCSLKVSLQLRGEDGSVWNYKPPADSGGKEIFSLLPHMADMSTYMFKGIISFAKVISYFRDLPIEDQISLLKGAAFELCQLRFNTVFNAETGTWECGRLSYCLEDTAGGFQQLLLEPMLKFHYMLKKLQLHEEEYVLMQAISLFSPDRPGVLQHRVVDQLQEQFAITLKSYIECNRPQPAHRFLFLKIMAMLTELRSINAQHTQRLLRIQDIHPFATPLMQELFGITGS

SJSA-1 [19] = experiment: animal or person; conditions: Mus musculus, SJSA-1, po, 336 h, read-out: TGI
SJSA-1 [20] = experiment: Antitumor activity against human SJSA1 cells xenografted in po dosed athymic nude mouse assessed as tumor growth inhibition administered qd after 14 days
HCT-116 = experiment: Induction of p21 mRNA expression in p53 deficient human HCT116 cells after 7 hrs by RT-PCR analysis; type: functional, cell-based
Method in brief: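 HCT116 p53−/− cells exposed to compound for 7 h. Total RNA extracted and p21 mRNA quantified by quantitative RT-PCR.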

CYP3A4 [21] = target: T2, CYP3A4; experiment: Time dependent inhibition of human CYP3A4 assessed as residual activity at 10 uM after 15 mins relative to control; type: ADME; conditions: read-out: Activity

T1 sequence (P04637 whole entry): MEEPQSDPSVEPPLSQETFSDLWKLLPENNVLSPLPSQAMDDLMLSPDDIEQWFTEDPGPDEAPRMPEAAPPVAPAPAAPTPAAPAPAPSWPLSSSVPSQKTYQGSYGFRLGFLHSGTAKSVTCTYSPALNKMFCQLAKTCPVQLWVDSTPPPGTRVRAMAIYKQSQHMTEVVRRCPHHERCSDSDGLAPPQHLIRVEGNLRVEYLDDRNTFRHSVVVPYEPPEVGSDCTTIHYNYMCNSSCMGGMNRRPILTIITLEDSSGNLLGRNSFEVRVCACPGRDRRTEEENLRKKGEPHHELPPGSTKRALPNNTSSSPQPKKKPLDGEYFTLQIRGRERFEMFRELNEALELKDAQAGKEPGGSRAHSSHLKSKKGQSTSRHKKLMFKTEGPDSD
T1 sequence (Q00987 whole entry): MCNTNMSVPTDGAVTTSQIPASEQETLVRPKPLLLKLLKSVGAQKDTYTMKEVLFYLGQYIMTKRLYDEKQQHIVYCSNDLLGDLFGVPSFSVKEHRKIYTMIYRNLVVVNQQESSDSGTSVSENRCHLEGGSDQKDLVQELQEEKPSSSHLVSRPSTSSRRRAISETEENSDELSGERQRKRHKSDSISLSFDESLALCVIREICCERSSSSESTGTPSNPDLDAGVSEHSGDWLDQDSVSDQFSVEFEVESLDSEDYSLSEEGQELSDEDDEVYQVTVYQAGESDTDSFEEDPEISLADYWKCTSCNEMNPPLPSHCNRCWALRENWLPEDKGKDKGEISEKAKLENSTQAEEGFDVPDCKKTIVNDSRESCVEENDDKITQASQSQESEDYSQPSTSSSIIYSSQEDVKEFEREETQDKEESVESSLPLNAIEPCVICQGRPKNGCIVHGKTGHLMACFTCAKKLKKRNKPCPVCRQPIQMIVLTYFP

Structure (SMILES)	IC50 [2] [nM]	IC50 [3] [nM]	other results
CCC(CC)N1C(=O)[C@@](C)(CC(=O)O)C[C@H](c2cccc(Cl)c2)[C@H]1c1ccc(Cl)cc1	–	–	IC50 (SJSA-1 [1]): 540 nM
O=C(O)CC[C@H]1C[C@H](c2cccc(Cl)c2)[C@@H](c2ccc(Cl)cc2)N(CC2CC2)C1=O	570	6630	–
CC(C)CN1C(=O)CC[C@H](c2cccc(Cl)c2)[C@H]1c1ccc(Cl)cc1 (racemic)	2300	> 30000	–
CCCN1C(=O)CC[C@H](c2cccc(Cl)c2)[C@H]1c1ccc(Cl)cc1 (racemic)	1900	> 30000	–
N#CC[C@H]1C[C@H](c2cccc(Cl)c2)[C@@H](c2ccc(Cl)cc2)N(CC2CC2)C1=O	2340	> 30000	–
COC(=O)CN1C(=O)CC[C@H](c2cccc(Cl)c2)[C@H]1c1ccc(Cl)cc1 (racemic)	5500	> 30000	–
O=C1CC[C@H](c2cccc(Cl)c2)[C@@H](c2ccc(Cl)cc2)N1CC1CC1 (racemic)	1500	–	–
CCOC(=O)[C@H](CC)N1C(=O)CC[C@H](c2cccc(Cl)c2)[C@H]1c1ccc(Cl)cc1 (racemic)	940	18700	–
CC[C@@H](C(=O)OC(C)(C)C)N1C(=O)[C@@H](Cc2nnn[nH]2)C[C@H](c2cccc(Cl)c2)[C@H]1c1ccc(Cl)cc1	1.8	20.3	IC50 (SJSA-1 [1]): 312 nM
CCOC(=O)[C@@H](CC)N1C(=O)CC[C@H](c2cccc(Cl)c2)[C@H]1c1ccc(Cl)cc1 (racemic)	3500	> 30000	–
O=C1CC[C@H](c2cccc(Cl)c2)[C@@H](c2ccc(Cl)cc2)N1CC1CC1	820	> 30000	–
O=C1CC[C@@H](c2cccc(Cl)c2)[C@H](c2ccc(Cl)cc2)N1CC1CC1	> 30000	> 30000	–
CCOC(=O)[C@H](C)N1C(=O)CC[C@H](c2cccc(Cl)c2)[C@H]1c1ccc(Cl)cc1 (racemic)	1700	> 30000	–
CC[C@@H]([C@H](C)O)N1C(=O)[C@@](C)(CC(=O)O)C[C@H](c2cccc(Cl)c2)[C@H]1c1ccc(Cl)cc1	–	–	Vd [4]: 5.2 L/kg; Vd [5]: 6.2 L/kg; Activity (SJSA-1 [6]): Active; Vd [7]: 12 L/kg; ED50 (SJSA-1 [8]): 78 mg/kg; Activity (Mus musculus [9]): Dose-dependent effect; Activity (Mus musculus [10]): Dose-dependent effect; Activity (SJSA-1 [11]): Dose-dependent effect
CCCCN1C(=O)CC[C@H](c2cccc(Cl)c2)[C@H]1c1ccc(Cl)cc1 (racemic)	2700	> 30000	–
O=C1CC[C@H](c2cccc(Cl)c2)[C@@H](c2ccc(Cl)cc2)N1Cc1ccccc1 (racemic)	5400	> 30000	–
CC[C@@H](C(=O)OC(C)(C)C)N1C(=O)[C@@](C)(CC(=O)O)C[C@H](c2cccc(Cl)c2)[C@H]1c1ccc(Cl)cc1	–	–	Vd [4]: 1.3 L/kg; bioavailability [12]: 36%; bioavailability [13]: 77%; clearance [14]: 45 mL/min/kg; Activity (Mus musculus [15]): Dose-dependent effect; hepatocyte CLint [16]: 26 µL/min/1e6 cells; inhibition at 3 µM (CYP3A4 [17]): 40%; Vd [7]: 1.5 L/kg; ED50 (SJSA-1 [8]): 118 mg/kg; clearance [18]: 25 mL/min/kg; activity at 2 µM (PXR (NR1I2)): 27%; inhibition in vivo at 200 mg/kg (SJSA-1 [19]): 91%; TGI (SJSA-1 [20]): Dose-dependent effect; Activity (HCT-116): inactive; activity at 0.25 h, 10 µM (CYP3A4 [21]): 77%
CCC[C@@H](C(=O)OCC)N1C(=O)CC[C@H](c2cccc(Cl)c2)[C@H]1c1ccc(Cl)cc1 (racemic)	1400	> 30000	–
CC[C@@H](C(=O)OC(C)(C)C)N1C(=O)[C@@](C)(Cc2nnn[nH]2)C[C@H](c2cccc(Cl)c2)[C@H]1c1ccc(Cl)cc1	0.9	9	inhibition at 3 µM (CYP3A4 [17]): 80%; activity at 2 µM (PXR (NR1I2)): 65%; activity at 0.25 h, 10 µM (CYP3A4 [21]): 30%; IC50 (SJSA-1 [1]): 170 nM
C=CC[C@H]1C[C@H](c2cccc(Cl)c2)[C@@H](c2ccc(Cl)cc2)N(CC2CC2)C1=O	6500	> 30000	–
O=C(O)CC[C@@H]1C[C@H](c2cccc(Cl)c2)[C@@H](c2ccc(Cl)cc2)N(CC2CC2)C1=O	340	6640	–
O=C1CC[C@H](c2cccc(Cl)c2)[C@@H](c2ccc(Cl)cc2)N1 (racemic)	10000	> 30000	–
